Reference: ChEMBL document CHEMBL1124416, “5-(1-piperazinyl)-1H-1,2,4-triazol-3-amines as antihypertensive agents” (1989)

Legend:
[1] = species on record: Rattus norvegicus; assay type: functional, Artery; settings: dose 100 mg/kg; route oral
[2] = system: Rattus norvegicus; assay: Assessment of antihypertensive activity at 100 mg/kg administered perorally by measuring the heart rate in rats; assay type: functional; settings: route oral
[3] = system: Rattus norvegicus; assay: The antihypertensive activity was assessed by measuring the heart rate in rats when administered at 50 mg/kg; assay type: functional
Method in brief: (§1)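 16-week-old male SH rats (Okamoto) were dosed by oral gavage in 3% starch in normal saline (2 mL/kg), plus an oral saline load of 25 mL/kg. They were redosed at 24 h without the saline load. MABP and HR were taken by direct femoral arterial puncture under local anesthesia 4 h after the second dose. HR was rounded to 10 bpm.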

[4] = system: Rattus norvegicus; assay: The antihypertensive activity was assessed by measuring the mean arterial blood pressure in rats when administered at 10 mg/kg; assay type: functional
Method in brief: as §1

[5] = system: Rattus norvegicus; assay: The antihypertensive activity was assessed by measuring the heart rate in rats when administered at 30 mg/kg; assay type: functional
Method in brief: as §1

[6] = system: Rattus norvegicus; assay: The antihypertensive activity was assessed by measuring the mean arterial blood pressure in rats when administered at 30 mg/kg; assay type: functional
Method in brief: as §1

[7] = system: Rattus norvegicus; assay: The antihypertensive activity was assessed by measuring the mean arterial blood pressure in rats when administered at 50 mg/kg; assay type: functional
Method in brief: as §1

[8] = system: Rattus norvegicus; assay: The antihypertensive activity was assessed by measuring the heart rate in rats when administered at 10 mg/kg; assay type: functional
Method in brief: as §1

[9] = system: Rattus norvegicus; assay: The antihypertensive activity at 100 mg/kg administered perorally was assessed by measuring the mean arterial blood pressure (MABP) in rats; assay type: functional; settings: route oral
Method in brief: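 Male SH rats (Okamoto, 16 weeks old) got 100 mg/kg by oral gavage in 3% starch in normal saline (2 mL/kg), then an oral 25 mL/kg saline load. They were redosed at 24 h without the load. MABP and HR were taken by direct femoral arterial puncture under local anesthesia 4 h after the second dose, in one to three rats per compound. Active: one rat reduced to 116 mmHg, or a two-rat average reduced to 122 mmHg.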

Compound | MABP [1] [mmHg] | HR [2] [beats min-1] | further results
N#Cc1ccc(CN2CCN(c3nc(N)n[nH]3)CC2)cc1 | 127 | 420 | –
Nc1n[nH]c(N2CCN(Cc3ccco3)CC2)n1 | 114 | 410 | HR [3]: 370 beats min-1; MABP [4]: 153 mmHg; HR [5]: 440 beats min-1; MABP [6]: 115 mmHg; MABP [7]: 102 mmHg; HR [8]: 440 beats min-1
CN(C)c1ccc(CN2CCN(c3n[nH]c(N)n3)CC2)cc1Br | 116 | 320 | –
CN(C)c1ccc(CN2CCN(c3n[nH]c(N)n3)CC2)cc1 | 111 | 380 | HR [3]: 440 beats min-1; MABP [7]: 129 mmHg
Nc1n[nH]c(N2CCN(C(c3ccccc3)c3ccc(Cl)cc3)CC2)n1 (stereo unspecified) | 115 | 350 | –
Nc1n[nH]c(N2CCN(Cc3ccncc3)CC2)n1 | 142 | 380 | –
COc1ccccc1N1CCN(c2n[nH]c(N)n2)CC1 | 157 | 440 | –
Nc1n[nH]c(N2CCN(CC3CCCCC3)CC2)n1 | 123 | 420 | –
CN(C)CCCN1CCN(c2n[nH]c(N)n2)CC1 | 140 | 420 | –
Nc1n[nH]c(N2CCN(CC3CC3)CC2)n1 | 104 | 390 | –
Cc1cc(C)c(CN2CCN(c3n[nH]c(N)n3)CC2)c(C)c1 | 137 | 430 | –
Cc1ccc(C)c(CN2CCN(c3n[nH]c(N)n3)CC2)c1 | 139 | 400 | –
COc1ccc(CN2CCN(c3n[nH]c(N)n3)CC2)c(OC)c1OC | 147 | 420 | –
Nc1n[nH]c(N2CCN(CC3CCCC3)CC2)n1 | 114 | – | HR [3]: 440 beats min-1; MABP [7]: 117 mmHg
Nc1n[nH]c(N2CCN(c3ccccn3)CC2)n1 | 133 | 430 | –
CC(c1ccccc1)N1CCN(c2n[nH]c(N)n2)CC1 (stereo unspecified) | 136 | 370 | –
Nc1n[nH]c(N2CCN(Cc3c(Cl)cccc3Cl)CC2)n1 | 140 | 400 | –
Nc1n[nH]c(N2CCN(CCc3ccccc3)CC2)n1 | 77 | 330 | MABP [4]: 142 mmHg; HR [8]: 440 beats min-1
Nc1n[nH]c(N2CCN(c3ccc(F)cc3)CC2)n1 | 151 | 420 | –
Nc1n[nH]c(N2CCN(Cc3cccc(C(F)(F)F)c3)CC2)n1 | 129 | 390 | –
Nc1n[nH]c(N2CCN(CCCc3ccccc3)CC2)n1 | 93 | 380 | HR [3]: 520 beats min-1; MABP [7]: 95 mmHg
CCCCc1ccc(CN2CCN(c3n[nH]c(N)n3)CC2)cc1 | 136 | 360 | –
Nc1n[nH]c(N2CCN(C(=O)c3ccc(-c4ccccc4)cc3)CC2)n1 | 138 | 400 | –
Nc1n[nH]c(N2CCN(C/C=C/c3ccccc3)CC2)n1 | 101 | 430 | –
Nc1n[nH]c(N2CCN(Cc3ccc4ccccc4n3)CC2)n1 | 121 | 440 | –

Compound | MABP [1] [mmHg] | HR [2] [beats min-1] | further results
CN(C)c1ccc(CN2CCN(c3n[nH]c(N)n3)CC2)c(Cl)c1 | 120 | 400 | –
CC(=O)N1CCN(c2n[nH]c(N)n2)CC1 | 142 | 440 | –
Nc1n[nH]c(N2CCN(Cc3ccccc3)CC2)n1 | 102 | 360 | MABP [4]: 118 mmHg; HR [8]: 400 beats min-1
Nc1n[nH]c(N2CCN(c3ccccc3)CC2)n1 | 128 | 340 | –
Cc1ccc(CN2CCN(c3n[nH]c(N)n3)CC2)cc1 | 112 | 340 | HR [3]: 350 beats min-1; MABP [7]: 70 mmHg
Cc1ccccc1CN1CCN(c2n[nH]c(N)n2)CC1 | 131 | 410 | –
CC(C)(C)c1ccc(CN2CCN(c3n[nH]c(N)n3)CC2)cc1 | 130 | 350 | –
Nc1n[nH]c(N2CCN(C(=O)c3ccco3)CC2)n1 | 142 | 410 | –
Nc1n[nH]c(N2CCN(Cc3ccc(F)cc3)CC2)n1 | 97 | 360 | –
Nc1n[nH]c(N2CCN(Cc3ccccc3F)CC2)n1 | 97 | 350 | HR [3]: 330 beats min-1; MABP [7]: 79 mmHg
Nc1n[nH]c(N2CCN(Cc3ccc(Cl)c(Cl)c3)CC2)n1 | 95 | 330 | –
Cc1cccc(CN2CCN(c3n[nH]c(N)n3)CC2)c1 | 132 | 440 | –
CC(C)(C)c1ccc(C(=O)N2CCN(c3n[nH]c(N)n3)CC2)cc1 | 141 | 400 | –
Nc1n[nH]c(N2CCN(Cc3ccccc3[N+](=O)[O-])CC2)n1 | 135 | 430 | –
Nc1n[nH]c(N2CCN(CCCOc3ccccc3)CC2)n1 | 89 | 310 | –
CN1CCN(c2n[nH]c(N)n2)CC1 | 116 | – | HR [3]: 440 beats min-1; HR [9]: 400 beats min-1; MABP [7]: 133 mmHg
CC(C)C(=O)N1CCN(c2n[nH]c(N)n2)CC1 | 141 | 410 | –
Nc1ccc(CN2CCN(c3n[nH]c(N)n3)CC2)cc1 | 109 | 380 | –
Nc1n[nH]c(N2CCN(Cc3ccc(F)cc3Cl)CC2)n1 | 145 | 410 | –
C=CCN1CCN(c2nc(N)n[nH]2)CC1 | 96 | 360 | –
COc1cc(CN2CCN(c3n[nH]c(N)n3)CC2)cc(OC)c1OC | 132 | 440 | –
Nc1n[nH]c(N2CCN(CCNCc3ccncc3)CC2)n1 | 144 | 440 | –
Br.Br.Nc1n[nH]c(N2CCNCC2)n1 | 92 | 410 | –
Cl.Cl.Nc1n[nH]c(N2CCN(Cc3cccc4ccccc34)CC2)n1 | 133 | 350 | –
Clc1cccc(Cl)c1NC1=NCCN1 [CLONIDINE] | 102 | 180 | –
